Measurements from ChEMBL document CHEMBL4359825, “Synthesis of novel S-linked dihydroartemisinin derivatives and evaluation of their anticancer activity” (Eur J Med Chem, 2019).
Activity calls are given as the source filed them. The rule behind the calls is not given here.

What was measured:
LNCaP = assay: Anticancer activity against human LNCAP cells assessed as cell viability measured after 72 hrs by MTT assay (reference value: 100 +/- 5.0 %); assay type: functional; parameters: concentration or dose not given beside the values
PC-3 [1] = assay: Anticancer activity against human PC3 cells assessed as cell viability measured after 72 hrs by MTT assay (reference value: 100 +/- 18.8 %); assay type: functional; parameters: concentration or dose not given beside the values
HeLa = assay: Anticancer activity against human HeLa cells assessed as cell viability measured after 72 hrs by MTT assay (reference value: 100 +/- 11.5 %); assay type: functional; parameters: concentration or dose not given beside the values
HepG2 [2] = assay: Anticancer activity against human HepG2 cells assessed as cell viability measured after 72 hrs by MTT assay (reference value: 100 +/- 6.5 %); assay type: functional; parameters: concentration or dose not given beside the values
MDA-MB-231 = assay: Anticancer activity against human MDA-MB-231 cells assessed as cell viability measured after 72 hrs by MTT assay (reference value: 100 +/- 20.0 %); assay type: functional; parameters: concentration or dose not given beside the values
PC-3 [3] = assay: Anticancer activity against human PC3 cells assessed as reduction in cell viability measured after 72 hrs by MTT assay; assay type: functional, cell-based; details: PC-3, 72 h
HepG2 [4] = assay: Anticancer activity against human HepG2 cells assessed as reduction in cell viability measured after 72 hrs by MTT assay; assay type: functional, cell-based; details: HepG2, 72 h
PC-3 [5] = assay: Antiproliferative activity against human PC3 cells assessed as reduction in cell viability upto 10 uM incubated for 24 hrs by MTT assay; assay type: functional, cell-based
PC-3 [6] = assay: Antiproliferative activity against human PC3 cells assessed as reduction in cell viability at 1 to 10 uM incubated for 72 hrs by MTT assay; assay type: functional, cell-based
PC-3 [7] = assay: Anticlonogenic activity against human PC3 cells assessed as reduction in colony formation incubated for 72 hrs supplemented with fresh medium containing measured after 15 days by colony formation assay; assay type: functional, cell-based
How it was run: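 Clonogenic assay: PC-3 seeded at 500 cells/well in six-well plates, allowed to adhere overnight, then treated. Medium and compound renewed every 72 h over 15 days. Colonies fixed with 3.7% formaldehyde for 20 min, stained with 0.4% crystal violet and counted. Three experiments, each in quadruplicate, expressed as fold change versus control.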

PC-3 [8] = assay: Induction of reactive oxygen species generation in human PC3 cells assessed as increase in intracellular ROS level at 3 to 10 uM incubated for 3 hrs by CM-H2DCFDA staining based fluorescence microscopy analysis; assay type: functional, cell-based
How it was run: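 Approx. 1×10^5 PC-3 cells per well treated 3 h at 3 or 10 μM; medium replaced with 10 μM CM-H2DCFDA for 30 min in dark at 37 °C, nuclei counterstained Hoechst 33342 (1 μg/mL) 15 min at room temperature; fluorescence microscopy, percentage ROS-producing cells scored versus vehicle.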

PC-3 [9] = assay: Induction of apoptosis in human PC3 cells assessed as decrease in mitochondrial membrane potential at 3 to 10 uM after 48 hrs by JC-1 staining based fluorescence microscopy analysis; assay type: functional, cell-based
How it was run: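 PC-3 cells exposed to 3 or 10 μM for 48 h, then stained with JC-1 (10 μM) for 30 min in the dark. Mitochondrial potential judged by red/green fluorescence under a fluorescence microscope.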

PC-3 [10] = assay: Cell cycle arrest in human PC3 cells assessed as accumulation at G0/G1 phase at 3 uM measured after 48 hrs by RNase/propidium iodide staining based flow cytometry analysis (reference value: 42.59 %); assay type: functional
PC-3 [11] = assay: Cell cycle arrest in human PC3 cells assessed as accumulation at G0/G1 phase at 10 uM measured after 48 hrs by RNase/propidium iodide staining based flow cytometry analysis (reference value: 42.59 %); assay type: functional
PC-3 [12] = assay: Cell cycle arrest in human PC3 cells assessed as accumulation at G2/M phase at 10 uM measured after 48 hrs by RNase/propidium iodide staining based flow cytometry analysis (reference value: 34.95 %); assay type: functional
PC-3 [13] = assay: Induction of apoptosis in human PC3 cells assessed as decrease in pro-caspase-3 level after 72 hrs by Western blot analysis; assay type: functional, cell-based
How it was run: (§1)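 Western blot: PC-3 seeded 1.25 × 10^5/well, exposed to 0.1–10 μM for 72 h. Lysed in 2× SDS buffer and sonicated; 20–25 μg protein run on 12% SDS gel, transferred to PVDF, blocked in 5% BSA/TBST. Primary antibodies overnight, secondary 1 h; ECL detection, β-actin loading control.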

PC-3 [14] = assay: Induction of apoptosis in human PC3 cells assessed as upregulation of Bax expression measured after 72 hrs by Western blot analysis; assay type: functional, cell-based; how it was run: as §1
PC-3 [15] = assay: Induction of cell death in human PC3 cells at 3 uM measured after 72 hrs by propidium iodide staining based flow cytometry analysis (reference value: 0.5 %); assay type: functional
How it was run: (§2)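 PC-3 cells in six-well plates exposed to 3 or 10 μM for 72 h, 0.1% DMSO vehicle as control; cells harvested, PBS-washed, stained with propidium iodide (5 μg/mL) 20 min at 4 °C; percentage dead cells read by flow cytometry; t-test against vehicle.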

PC-3 [16] = assay: Induction of cell death in human PC3 cells at 10 uM measured after 72 hrs by propidium iodide staining based flow cytometry analysis (reference value: 0.5 %); assay type: functional; how it was run: as §2
PC-3 [17] = assay: Antimetastatic activity against human PC3 cells assessed as inhibition of MMP-2 at 3 to 10 uM measured after 48 hrs by gelatin zymography; assay type: functional, cell-based
How it was run: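 PC-3 monolayers scratched, then treated with 3 or 10 μM for 48 h in serum-containing medium, then 24 h in serum-free medium. Conditioned medium run non-reduced on 7.5% SDS-PAGE containing gelatin 4 mg/mL. Gel washed in 2.5% Triton X-100, incubated 24 h at 37 °C in Tris pH 7.5 with CaCl2/ZnCl2, Coomassie stained; lysis seen as clear bands.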

PC-3 [18] = assay: Downregulation of E2F1 mRNA expression in human PC3 cells at 3 to 10 uM measured after 72 hrs by TRIzol dye based RT-PCR analysis; assay type: functional, cell-based
How it was run: (§3)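 PC-3 (1.25 × 10^5/well) treated 72 h with 3 or 10 μM. Total RNA extracted with TRIzol; cDNA made from 2 μg RNA. SYBR qPCR: 95 °C 10 min, then 40 cycles of 95 °C/60 °C. Expression normalised to GAPDH by 2^-ΔΔCt; three experiments.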

PC-3 [19] = assay: Downregulation of BCL-xL mRNA expression in human PC3 cells at 3 to 10 uM measured after 72 hrs by TRIzol dye based RT-PCR analysis; assay type: functional, cell-based; how it was run: as §3
PC-3 [20] = assay: Upregulation of p21 mRNA expression in human PC3 cells at 3 to 10 uM measured after 72 hrs by TRIzol dye based RT-PCR analysis; assay type: functional, cell-based
How it was run: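 PC-3 cells (1.25×10^5 per well) treated 72 h at 3 or 10 μM; total RNA by TRIzol, cDNA from 2 μg; SYBR real-time PCR, 95 °C 10 min then 40 cycles 95 °C 15 s/60 °C; Ct normalised to GAPDH, relative expression by 2^-ΔΔCt; three experiments.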

PC-3 [21] = assay: Induction of cell death in human PC3 cells measured after 72 hrs by propidium iodide staining based flow cytometry analysis; assay type: functional; how it was run: as §2
PC-3 [22] = assay: Downregulation of Pin1 expression in human PC3 cells at 3 to 10 uM measured after 72 hrs by Western blot analysis; assay type: functional, cell-based; how it was run: as §1
[23] = target: Peptidyl-prolyl cis-trans isomerase NIMA-interacting 1 (Homo sapiens) (UniProt Q13526); assay: Inhibition of proteasome mediated Pin1 in human PC3 cells at 10 uM measured after 72 hrs in presence of MG132; assay type: cell-based
Chain of Peptidyl-prolyl cis-trans isomerase NIMA-interacting 1 (Homo sapiens) (Q13526 whole entry): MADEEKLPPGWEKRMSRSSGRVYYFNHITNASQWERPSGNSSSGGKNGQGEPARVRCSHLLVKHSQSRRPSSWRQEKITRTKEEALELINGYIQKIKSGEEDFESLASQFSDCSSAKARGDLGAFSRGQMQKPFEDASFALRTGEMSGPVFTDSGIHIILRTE

Compound: COC(=O)Cc1ccc(S[C@@H]2O[C@@H]3O[C@@]4(C)CC[C@H]5[C@H](C)CC[C@@H]([C@H]2C)[C@@]35OO4)cc1
- Activity (LNCaP): 38%
- Activity (PC-3 [1]): 28%
- Activity (HeLa): 43%
- Activity (HepG2 [2]): 50%
- Activity (MDA-MB-231): 45%
- IC50 (PC-3 [3]): 6.13 µM
- IC50 (HepG2 [4]): 6.08 µM
- Activity (PC-3 [5]): inactive
- Activity (PC-3 [6]): Active
- Activity (PC-3 [7]): Dose-dependent effect
- Activity (PC-3 [8]): Active
- Activity (PC-3 [9]): Active
- Activity (PC-3 [10]): 54.49%
- Activity (PC-3 [11]): 53.71%
- Activity (PC-3 [12]): 32.19%
- Activity (PC-3 [13]): Dose-dependent effect
- Activity (PC-3 [14]): Dose-dependent effect
- Activity (PC-3 [15]): 26.3%
- Activity (PC-3 [16]): 28.9%
- inhibition (PC-3 [17]): Dose-dependent effect
- Activity (PC-3 [18]): Active
- Activity (PC-3 [19]): Active
- Activity (PC-3 [20]): Active
- Activity (PC-3 [21]): Dose-dependent effect
- Activity (PC-3 [22]): Active
- inhibition [23]: inactive
